Here are results for one compound from ChEMBL document CHEMBL3297742, “Tetrahydronaphthyridine and dihydronaphthyridinone ethers as positive allosteric modulators of the metabotropic glutamate receptor 5 (mGlu₅)” (J Med Chem, 2014).

pEC50, pIC50: −log10 of the molar value. Values after ≈ are worked out from the molar mass of the structure shown.

Data set [1] can be described thus: Ratio of unbound drug level in brain to plasma in rat. Type of data set: ADME, cell-free. In a few lines: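 Kp,uu derived from the in vivo brain:plasma ratio and in vitro rat fu,plasma/fu,brain, with the binding values from rat plasma protein and rat brain homogenate binding experiments.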
The target in data set [2] is Metabotropic glutamate receptor 5 (Rattus norvegicus, UniProt P31424). The data set is described as follows: Positive allosteric modulator activity at rat mGlu5 receptor expressed in HEK293 cells assessed as potentiation of glutamate-induced calcium mobilization by fluorescence assay. As to conditions: read-out: EC50. Format: functional, cell-based. Summed up:
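HEK293 cells stably expressing rat mGlu5, 15000 cells/well, grown overnight, loaded with 1 µM Fluo-4AM for 50 min at 37 °C in HBSS/20 mM HEPES/2.5 mM probenecid pH 7.4. Compound added, then an EC20 of glutamate 140 s later and an EC80 90–120 s after that. Fluorescence over basal normalized to maximal glutamate response (100 µM glutamate); compound at up to 30 µM; ≥3 independent determinations.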

Another data set relates to Plasma. As to the kind of experiment: Fraction unbound in rat plasma. Type of data set: ADME, cell-free.
Data set [3] has as its target Metabotropic glutamate receptor 1 (Rattus norvegicus, UniProt P23385). The data set is described as follows: Positive allosteric modulator activity at rat mGlu1 receptor expressed in HEK293 cells assessed as glutamate-induced calcium mobilization treated 140s prior to glutamate challenge by fluorescence assay. Type of data set: functional, cell-based. In a few lines: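 HEK293 cells stably expressing rat mGlu1, 20000 cells/well, Fluo-4AM calcium flux. Vehicle or 10 µM compound (final) added, then a glutamate concentration–response curve 140 s later.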

In data set [4] the target is Metabotropic glutamate receptor 2 (Rattus norvegicus, UniProt P31421). The data set is described as follows: Positive allosteric modulator activity at rat mGlu2 receptor expressed in HEK293 cells assessed as glutamate-induced GIRK channel-mediated thallium flux treated 140s prior to gluatamate challenge by fluorescence analysis. Format: cell-based. In a few lines: (§1)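 HEK293-GIRK cells expressing rat mGlu2, 3, 4, 6, 7 or 8, 15000 cells/well. Vehicle or 10 µM compound added, then 140 s later a glutamate CRC (L-AP4 for mGlu7) in thallium buffer (12 mM thallium sulfate, 10 mM HEPES). Thallium flux through GIRK read by fluorescence.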
Metabotropic glutamate receptor 2, sequence (P31421 whole entry): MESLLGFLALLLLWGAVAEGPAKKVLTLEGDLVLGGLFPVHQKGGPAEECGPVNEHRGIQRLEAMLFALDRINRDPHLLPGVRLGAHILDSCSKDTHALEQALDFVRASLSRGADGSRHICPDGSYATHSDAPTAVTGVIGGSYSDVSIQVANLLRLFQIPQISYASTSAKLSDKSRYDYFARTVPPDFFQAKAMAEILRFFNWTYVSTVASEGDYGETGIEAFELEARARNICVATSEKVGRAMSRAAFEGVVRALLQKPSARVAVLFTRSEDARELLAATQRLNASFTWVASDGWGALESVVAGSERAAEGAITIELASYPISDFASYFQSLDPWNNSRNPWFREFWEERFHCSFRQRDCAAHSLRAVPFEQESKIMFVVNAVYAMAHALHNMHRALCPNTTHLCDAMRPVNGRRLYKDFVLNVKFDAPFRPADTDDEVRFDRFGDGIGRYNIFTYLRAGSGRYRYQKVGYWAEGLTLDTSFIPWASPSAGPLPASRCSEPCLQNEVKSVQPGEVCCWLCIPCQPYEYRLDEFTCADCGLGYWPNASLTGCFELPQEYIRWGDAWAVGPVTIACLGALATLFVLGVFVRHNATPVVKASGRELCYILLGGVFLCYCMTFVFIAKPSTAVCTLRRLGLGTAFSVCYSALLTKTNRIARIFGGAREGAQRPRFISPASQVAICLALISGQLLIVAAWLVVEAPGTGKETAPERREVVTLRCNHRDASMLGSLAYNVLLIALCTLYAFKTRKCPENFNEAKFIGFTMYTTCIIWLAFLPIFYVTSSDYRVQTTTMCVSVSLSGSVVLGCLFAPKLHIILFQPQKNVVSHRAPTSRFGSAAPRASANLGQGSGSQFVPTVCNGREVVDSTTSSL

In data set [5] the target is Metabotropic glutamate receptor 4 (Rattus norvegicus, UniProt P31423). As to the kind of experiment: Positive allosteric modulator activity at rat mGlu4 receptor expressed in HEK293 cells assessed as glutamate-induced GIRK channel-mediated thallium flux treated 140s prior to gluatamate challenge by fluorescence analysis. Type of data set: cell-based. In a few lines:
as §1

Data set [6] deals with Metabotropic glutamate receptor 6 (Rattus norvegicus, UniProt P35349). As to the kind of experiment: Positive allosteric modulator activity at rat mGlu6 receptor expressed in HEK293 cells assessed as glutamate-induced GIRK channel-mediated thallium flux treated 140s prior to gluatamate challenge by fluorescence analysis. Type of data set: cell-based. In a few lines: as §1

The target in data set [7] is Metabotropic glutamate receptor 7 (Rattus norvegicus, UniProt P35400). The data set is described as follows: Positive allosteric modulator activity at rat mGlu7 receptor expressed in HEK293 cells assessed as L-AP4-induced GIRK channel-mediated thallium flux treated 140s prior to L-AP4 challenge by fluorescence analysis. Type of data set: cell-based. Summed up:
as §1

The target in data set [8] is Metabotropic glutamate receptor 8 (Rattus norvegicus, UniProt P70579). As to the kind of experiment: Positive allosteric modulator activity at rat mGlu8 receptor expressed in HEK293 cells assessed as glutamate-induced GIRK channel-mediated thallium flux treated 140s prior to glutamate challenge by fluorescence analysis. Type of data set: cell-based. Summed up:
as §1

The target of a further data set is T1, Cytochrome P450 1A2 (Homo sapiens, UniProt P05177).
T1 sequence (P05177 whole entry): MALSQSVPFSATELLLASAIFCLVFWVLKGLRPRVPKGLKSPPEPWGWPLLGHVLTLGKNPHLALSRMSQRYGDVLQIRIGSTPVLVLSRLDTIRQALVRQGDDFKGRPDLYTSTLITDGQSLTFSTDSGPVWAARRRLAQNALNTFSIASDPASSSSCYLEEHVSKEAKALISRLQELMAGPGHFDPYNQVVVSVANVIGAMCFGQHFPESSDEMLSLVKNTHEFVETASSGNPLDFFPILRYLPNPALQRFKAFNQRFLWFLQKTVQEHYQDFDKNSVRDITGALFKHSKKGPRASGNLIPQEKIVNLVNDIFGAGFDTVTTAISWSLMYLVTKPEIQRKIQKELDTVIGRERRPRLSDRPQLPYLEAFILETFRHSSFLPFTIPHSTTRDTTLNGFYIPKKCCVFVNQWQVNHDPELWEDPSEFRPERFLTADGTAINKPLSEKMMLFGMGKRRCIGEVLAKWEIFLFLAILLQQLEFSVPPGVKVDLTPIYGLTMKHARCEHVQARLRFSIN
The data set is described as follows: Inhibition of CYP1A2 in human liver microsomes. Type of data set: ADME. In a few lines: (§2)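 CYP1A2, 2C9, 2D6 and 3A4 inhibition measured together in a cocktail assay with human liver microsomes and known probe substrates; IC50 determined.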

The target in another data set is Cytochrome P450 2C9 (Homo sapiens, UniProt P11712). As to the kind of experiment: Inhibition of CYP2C9 in human liver microsomes. Type of data set: ADME. Summed up:
as §2

Another data set deals with Cytochrome P450 2D6 (Homo sapiens, UniProt P10635). The data set is described as follows: Inhibition of CYP2D6 in human liver microsomes. Type of data set: ADME. Summed up: as §2
Another data set addresses Cytochrome P450 3A4 (Homo sapiens, UniProt P08684). As to the kind of experiment: Inhibition of CYP3A4 in human liver microsomes. Type of data set: ADME. Summed up:
as §2

The nature of data set [9]: Kinetic solubility of the compound in buffer at pH 2. Type of data set: physicochemical. In a few lines: (§3)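 Kinetic aqueous solubility measured in buffers at pH 2, 4 and 7.4.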
The nature of data set [10]: Kinetic solubility of the compound in buffer at pH 4. Type of data set: physicochemical. In a few lines:
as §3

Data set [11] in a line: Solubility of the compound in fasted simulated intestinal fluid at pH 7.2 after 24 hrs. The following applies: simulated gi fluid, pH 7.2, 24 h. Format: ADME. In a few lines:
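Solubility in fasted simulated intestinal fluid (FaSSIF), pH 7.2.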

Data set [12] can be described thus: Half life in rat at 1 mg/kg, iv and 10 mg/kg, po. Format: ADME, organism-based. As to conditions: in vivo. In a few lines:
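Rat pharmacokinetics with 1 mg/kg IV and 10 mg/kg PO dosing; oral arm given in 0.5% methyl cellulose (1 mg/mL, noncrossover) to male Sprague–Dawley rats.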

Data set [13] can be described thus: Cmax in Sprague-Dawley rat at 10 mg/kg, po. Format: ADME, organism-based. Further details: dose 10 mg/kg, route oral. The following applies: in vivo.
Data set [14] is described as follows: Tmax in Sprague-Dawley rat at 10 mg/kg, po. Format: ADME, organism-based. More on the design: dose 10 mg/kg, route oral. As to conditions: in vivo.
The subject of a further data set is Rattus norvegicus. The data set is described as follows: Reversal of amphetamine-induced hyperlocomotion in Sprague-Dawley rat at 56.6 mg/kg, po administered for 30 mins prior to amphetamine challenge for 60 mins. Format: functional. Summed up: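 Male Sprague–Dawley rats (250–375 g), food-deprived the evening before, were habituated 30 min in locomotor chambers. They were then dosed po with vehicle (20% HP-β-CD in water, pH 6–7, max 10 mL/kg) or test article, followed 30 min later by amphetamine 1 mg/kg sc, n = 6–8 per group. Photobeam breaks were counted per 5 min over 120 min. Percent reversal used t = 60–120 totals versus the vehicle + amphetamine group, reported as mean ± SE.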

The nature of data set [15]: Drug uptake in Sprague-Dawley rat brain at 56.6 mg/kg, po after 1.5 hrs by LC-MS/MS analysis. Format: ADME, organism-based. More on the design: dose 56.6 mg/kg, route oral. As to conditions: read-out: Drug uptake. In a few lines:
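Male Sprague–Dawley rats (250–375 g), fasted overnight, were dosed orally at 56.6 mg/kg in 20% HP-β-cyclodextrin (pH 6–7) during an amphetamine hyperlocomotion screen. Brain and plasma were taken at 1.5 h. Brain was homogenized in 70:30 2-propanol:water, and samples were diluted in acetonitrile with 50 nM carbamazepine internal standard. Analysis was C18 gradient LC-ESI-MS/MS against a standard curve.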

Metabotropic glutamate receptor 1, sequence (P23385 whole entry): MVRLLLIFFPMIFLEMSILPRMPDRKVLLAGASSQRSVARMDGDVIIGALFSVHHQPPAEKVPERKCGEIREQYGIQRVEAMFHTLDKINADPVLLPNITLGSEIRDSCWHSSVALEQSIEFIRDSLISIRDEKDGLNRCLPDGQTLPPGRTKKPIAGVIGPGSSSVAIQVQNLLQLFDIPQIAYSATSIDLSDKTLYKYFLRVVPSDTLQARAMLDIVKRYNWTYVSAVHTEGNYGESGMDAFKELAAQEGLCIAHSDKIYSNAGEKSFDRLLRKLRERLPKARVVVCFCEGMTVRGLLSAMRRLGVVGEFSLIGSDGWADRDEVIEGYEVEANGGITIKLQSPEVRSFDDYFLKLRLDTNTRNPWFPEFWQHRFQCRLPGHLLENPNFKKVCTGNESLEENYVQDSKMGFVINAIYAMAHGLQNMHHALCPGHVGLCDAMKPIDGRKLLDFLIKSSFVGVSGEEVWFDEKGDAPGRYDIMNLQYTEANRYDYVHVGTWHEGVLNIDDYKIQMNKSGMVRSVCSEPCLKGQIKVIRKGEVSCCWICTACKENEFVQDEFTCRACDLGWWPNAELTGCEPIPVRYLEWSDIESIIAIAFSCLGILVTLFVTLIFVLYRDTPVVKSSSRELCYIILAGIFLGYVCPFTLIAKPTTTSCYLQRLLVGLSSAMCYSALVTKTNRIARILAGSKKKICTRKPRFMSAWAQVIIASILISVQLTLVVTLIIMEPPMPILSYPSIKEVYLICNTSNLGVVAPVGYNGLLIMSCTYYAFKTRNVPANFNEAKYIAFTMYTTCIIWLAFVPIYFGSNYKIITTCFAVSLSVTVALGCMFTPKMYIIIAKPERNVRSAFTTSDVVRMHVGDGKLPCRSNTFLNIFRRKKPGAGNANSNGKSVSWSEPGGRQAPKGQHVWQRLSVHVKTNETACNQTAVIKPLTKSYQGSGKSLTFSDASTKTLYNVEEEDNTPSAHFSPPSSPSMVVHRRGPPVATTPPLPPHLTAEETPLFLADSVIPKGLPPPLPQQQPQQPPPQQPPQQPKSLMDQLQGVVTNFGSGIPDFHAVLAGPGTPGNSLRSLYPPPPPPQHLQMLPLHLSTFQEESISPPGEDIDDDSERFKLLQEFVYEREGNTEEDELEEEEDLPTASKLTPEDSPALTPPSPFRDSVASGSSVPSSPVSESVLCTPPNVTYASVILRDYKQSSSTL
Cytochrome P450 2C9, sequence (P11712 whole entry): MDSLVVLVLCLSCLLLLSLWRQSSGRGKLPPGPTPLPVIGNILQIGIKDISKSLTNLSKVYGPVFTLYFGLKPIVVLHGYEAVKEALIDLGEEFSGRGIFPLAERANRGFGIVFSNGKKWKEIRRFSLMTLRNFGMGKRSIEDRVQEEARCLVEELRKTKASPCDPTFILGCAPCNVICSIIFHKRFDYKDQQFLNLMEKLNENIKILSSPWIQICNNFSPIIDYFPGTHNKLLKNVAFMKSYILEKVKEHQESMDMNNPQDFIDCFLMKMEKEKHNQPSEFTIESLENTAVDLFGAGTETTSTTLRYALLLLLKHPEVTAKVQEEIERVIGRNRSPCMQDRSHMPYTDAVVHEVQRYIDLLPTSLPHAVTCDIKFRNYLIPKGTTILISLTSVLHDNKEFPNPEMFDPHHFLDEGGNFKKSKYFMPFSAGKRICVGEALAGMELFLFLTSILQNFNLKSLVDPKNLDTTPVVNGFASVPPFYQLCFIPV
Metabotropic glutamate receptor 8, sequence (P70579 whole entry): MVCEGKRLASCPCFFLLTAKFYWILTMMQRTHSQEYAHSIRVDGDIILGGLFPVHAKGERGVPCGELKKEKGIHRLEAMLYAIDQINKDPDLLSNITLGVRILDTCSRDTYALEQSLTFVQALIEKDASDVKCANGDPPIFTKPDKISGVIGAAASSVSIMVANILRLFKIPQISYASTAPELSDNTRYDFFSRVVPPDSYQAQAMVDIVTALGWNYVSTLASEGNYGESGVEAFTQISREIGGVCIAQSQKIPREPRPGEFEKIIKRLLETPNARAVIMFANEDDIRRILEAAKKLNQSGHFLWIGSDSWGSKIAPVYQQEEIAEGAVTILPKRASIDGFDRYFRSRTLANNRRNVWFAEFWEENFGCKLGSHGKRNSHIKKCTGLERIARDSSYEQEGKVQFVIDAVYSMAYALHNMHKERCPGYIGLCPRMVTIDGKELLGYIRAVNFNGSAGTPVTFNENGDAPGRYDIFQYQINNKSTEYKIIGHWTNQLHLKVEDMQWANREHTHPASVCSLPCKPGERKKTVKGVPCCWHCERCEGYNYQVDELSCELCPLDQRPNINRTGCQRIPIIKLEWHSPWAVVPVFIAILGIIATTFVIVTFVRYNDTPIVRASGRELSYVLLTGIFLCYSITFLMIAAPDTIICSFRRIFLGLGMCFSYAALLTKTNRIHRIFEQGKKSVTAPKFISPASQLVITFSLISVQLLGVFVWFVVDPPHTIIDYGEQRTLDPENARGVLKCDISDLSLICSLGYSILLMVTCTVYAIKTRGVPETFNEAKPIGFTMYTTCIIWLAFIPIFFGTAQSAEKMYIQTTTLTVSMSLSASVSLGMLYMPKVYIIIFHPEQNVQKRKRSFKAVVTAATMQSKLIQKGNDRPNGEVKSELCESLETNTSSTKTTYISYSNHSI
Cytochrome P450 3A4, sequence (P08684 whole entry): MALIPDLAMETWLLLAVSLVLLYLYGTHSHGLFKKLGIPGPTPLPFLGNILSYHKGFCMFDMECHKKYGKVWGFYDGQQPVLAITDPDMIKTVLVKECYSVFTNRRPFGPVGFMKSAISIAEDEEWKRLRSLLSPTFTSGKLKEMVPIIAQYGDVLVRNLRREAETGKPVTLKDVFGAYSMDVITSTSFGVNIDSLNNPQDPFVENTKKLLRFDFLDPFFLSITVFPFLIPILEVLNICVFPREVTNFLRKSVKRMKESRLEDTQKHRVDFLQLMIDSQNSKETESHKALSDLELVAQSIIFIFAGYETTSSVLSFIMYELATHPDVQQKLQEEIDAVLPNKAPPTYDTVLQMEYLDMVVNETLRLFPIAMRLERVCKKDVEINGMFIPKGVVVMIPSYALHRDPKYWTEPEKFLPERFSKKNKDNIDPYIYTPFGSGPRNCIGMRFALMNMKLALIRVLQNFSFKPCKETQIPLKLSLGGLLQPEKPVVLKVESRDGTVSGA
Metabotropic glutamate receptor 4, sequence (P31423 whole entry): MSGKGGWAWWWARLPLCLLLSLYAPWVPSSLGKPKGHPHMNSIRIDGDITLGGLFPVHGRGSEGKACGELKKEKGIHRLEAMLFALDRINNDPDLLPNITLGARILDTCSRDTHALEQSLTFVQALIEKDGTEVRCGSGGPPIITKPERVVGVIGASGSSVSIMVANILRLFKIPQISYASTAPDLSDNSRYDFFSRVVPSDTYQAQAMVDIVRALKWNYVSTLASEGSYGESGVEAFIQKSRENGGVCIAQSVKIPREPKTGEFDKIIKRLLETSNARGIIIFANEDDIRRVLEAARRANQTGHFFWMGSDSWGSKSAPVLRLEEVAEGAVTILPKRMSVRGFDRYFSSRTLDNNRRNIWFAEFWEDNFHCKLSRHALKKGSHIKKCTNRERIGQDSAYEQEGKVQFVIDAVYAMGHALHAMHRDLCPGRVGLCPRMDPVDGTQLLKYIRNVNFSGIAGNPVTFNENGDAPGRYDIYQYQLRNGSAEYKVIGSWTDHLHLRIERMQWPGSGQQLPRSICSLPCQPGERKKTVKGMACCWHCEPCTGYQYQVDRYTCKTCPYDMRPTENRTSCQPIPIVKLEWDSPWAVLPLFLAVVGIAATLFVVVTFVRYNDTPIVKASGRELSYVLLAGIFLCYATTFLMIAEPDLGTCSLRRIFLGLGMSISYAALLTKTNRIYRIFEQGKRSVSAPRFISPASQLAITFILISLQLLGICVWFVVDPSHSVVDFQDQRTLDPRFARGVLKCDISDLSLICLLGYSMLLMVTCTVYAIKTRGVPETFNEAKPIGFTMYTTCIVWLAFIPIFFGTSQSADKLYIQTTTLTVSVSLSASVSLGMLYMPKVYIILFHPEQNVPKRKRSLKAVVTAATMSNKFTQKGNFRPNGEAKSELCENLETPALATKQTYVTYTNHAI

For `O=C1NCCc2nc(OCc3cccc(F)c3)ccc21`, the “K(p,uu,brain)” value in data set [1] amounted to 1.1. Besides, the pEC50 was 6.65 in [2]; less than 5.00 in [3]; less than 5.00 in [4]; less than 5.00 in data set [5]; less than 5.00 in data set [6]; less than 5.00 in data set [7]. Besides, the pEC50 in data set [8] was less than 5.00. For the same compound, the Fu in the data set with Plasma stood at 0.034. In addition, the negative logarithm of the IC50 (pIC50) against Cytochrome P450 1A2 is 4.59; against Cytochrome P450 2C9, less than 4.52; against Cytochrome P450 2D6, less than 4.52; on Cytochrome P450 3A4, less than 4.52. Moreover, the values for the Kinetic_solubility in [9] and in data set [10] were 38 µM and 29 µM, respectively. Moreover, in data set [11], the solubility was 0.031 mg/mL (≈ 114 µM). Further, the half-life in [12] is 18 min. This compound also had a peak concentration (Cmax) in [13] of 3.36 µM. In data set [14], the time of peak concentration (Tmax) came to 30 min. Also, in the data set on Rattus norvegicus, the inhibition in vivo at 56.6 mg/kg is more than 30%. The concentration at 1.5 h in data set [15] was determined as 16.6 µM.
